Results on two compounds are retold here after ChEMBL document CHEMBL1143805, “Synthesis and antimicrobial activities of some novel 1,2,4-triazolo[3,4-b]-1,3,4-thiadiazoles and 1,2,4-triazolo[3,4-b]-1,3,4-thiadiazines carrying thioalkyl and sulphonyl phenoxy moieties” (2007).

The test system of assay [1] is Talaromyces marneffei. As to the kind of experiment: Antifungal activity against Penicillium marneffei. In kind it is functional. Particulars: for MIC: Talaromyces marneffei. In a few lines:
(§1)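 Agar-well diffusion on Sabouraud agar at pH 5.7. Plates were lawned with a saline spore suspension (one loopful in 3 ml), decanted and dried 1 h at 37 °C. Compounds in DMSO went into punched wells, with a DMSO solvent control. Plates were run in triplicate and kept at 37 °C for 3-4 days, with inhibition-zone diameter as read-out.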

Assay [2] deals with Staphylococcus aureus. The assay can be described thus: Antibacterial activity against Staphylococcus aureus ATCC 25923. In kind it is functional. Particulars: for MIC: Staphylococcus aureus, ATCC 25923. In a few lines:
(§2)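 MIC by serial dilution in Mueller-Hinton broth tubes, pH adjusted to 5.0 with phosphate buffer. A standardized bacterial suspension was inoculated and incubated 16-18 h at 37 °C, and MIC was read as the lowest concentration with no visible growth. Zones were also measured in agar wells on seeded plates, with compounds in DMSO and a DMSO control, triplicate plates, 37 °C for 3-4 days.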

For assay [3], the system named is Aspergillus flavus. As to the kind of experiment: Antifungal activity against Aspergillus flavus NCIM 524. Particulars: for MIC: Aspergillus flavus, NCIM 524. In kind it is functional. In a few lines:
as §1

Assay [4] has as its system Pseudomonas aeruginosa. As to the kind of experiment: Antibacterial activity against Pseudomonas aeruginosa ATCC 27853. The assay is classed as functional. The note with it: for MIC: Pseudomonas aeruginosa, ATCC 27853. In a few lines:
as §2

The test system of assay [5] is Klebsiella pneumoniae. The assay can be described thus: Antibacterial activity against Klebsiella pneumoniae. The assay is classed as functional. The note with it: for MIC: Klebsiella pneumoniae. The procedure, abridged: as §2
For assay [6], the system named is Aspergillus fumigatus. The assay can be described thus: Antifungal activity against Aspergillus fumigatus NCIM 902. Particulars: for MIC: Aspergillus fumigatus, NCIM 902. In kind it is functional.
Assay [7] concerns Trichophyton benhamiae. The assay can be described thus: Antifungal activity against Trichophyton mentagrophytes. The assay is classed as functional, Arthroderma benhamiae. The note with it: for MIC: Trichophyton benhamiae. The procedure, abridged:
as §1

Assay [8] concerns Escherichia coli. As to the kind of experiment: Antibacterial activity against Escherichia coli ATCC 25922. Particulars: for MIC: Escherichia coli, ATCC 25922. The assay is classed as functional. In a few lines:
as §2

≈ marks a conversion by molar mass, not a printed value.

One may read the MIC as the lowest concentration found to suppress growth. Low readings indicate inhibition by little substance, high ones a need for much substance. Turning to `CSc1ccc(OCc2nnc3sc(-c4ccccc4)nn23)cc1`, the “inhibition zone (IZ)” value in assay [1], in assay [2], in assay [3], in assay [4], in assay [5] and in assay [6] was 16 mm each time. Also, the “inhibition zone (IZ)” value in assay [7] and in assay [8] was 16 mm each time. Moreover, the MIC in assay [1], in assay [2], in assay [3], in assay [4], in assay [5] and in assay [6] was 6.25 µg/mL (≈ 17.6 µM) each time. Further, the MIC in assay [7] and in assay [8] was 6.25 µg/mL (≈ 17.6 µM) in each case.
With `CCSc1ccc(OCc2nnc3sc(-c4ccc(OC)cc4)nn23)cc1`, the “inhibition zone (IZ)” value in assay [1], in assay [2], in assay [3], in assay [4], in assay [5] and in assay [6] was below 10 mm each time. The “inhibition zone (IZ)” value in assay [7] and in assay [8] was below 10 mm each time. Moreover, the MIC in assay [1], in assay [2], in assay [3], in assay [4], in assay [5] and in assay [6] was 25 µg/mL (≈ 62.7 µM) throughout. Also, the MIC in assay [7] and in assay [8] was 25 µg/mL (≈ 62.7 µM) each time.
